Most compounds without a hit are left out; they make up all but 5.6% or so of the library.
CHOP UPR activ – activators of apoptotic arm of unfolded protein response (CHOP); CHO-CHOP luciferase reporter, UPR activation, luminescence; percent of tunicamycin response over DMSO baseline; activation, % at 10 µM; actives 0.34% (n = 330,000); AID 449763;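 active = at 10 µM dose, activation of 40% or more, normalized to positive control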;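 note: 100% = tunicamycin at 10 µg/mL and 0% = DMSO alone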
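Assay system: CHO cells with stable CHOP pathway luciferase reporter; Buffer or medium: F12 plus 10% serum; Times: 16-18 h cell attachment, then 6 h compound exposure, 37 °C; Signal: luciferase luminescence; Read-out basis: percent activation relative to tunicamycin control; Control set: tunicamycin high control, DMSO low control.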
MPTP block – inhibitors of mitochondrial permeability transition pore. isolated mouse mitochondria, Ca2+ swelling absorbance, 30 min. inhibition, % at 10 µM. actives 1.4% (n = 360,000);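 active = inhibition of 50% or more, scaled per plate between neutral and stimulator controls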;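 note: 0% = DMSO wells given calcium and 100% = 1 mM EGTA wells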
GRIN3A LBD mod – modulates the human NR3A ligand-binding domain; NR3A LBD differential scanning fluorimetry, Tm shift; 0% = protein alone, 100% = glycine-bound protein; Tm shift relative to glycine control, % at 25 µM; actives 2.5% (n = 340,000);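 active = melting temperature shift of at least 10% of the positive control shift, at one fixed dose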
CHOP inhibitor – blocks CHOP induction under ER stress | CHO-K1 CHOP-promoter luciferase, tunicamycin-induced, 15-18 h | inhibition, % at 10 µM | actives 3.8% (n = 220,000) | AID 2732;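 active = compounds that reduced the stress-induced luciferase reporter signal by more than about 70% of percent inhibition, limit read from the data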;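 note: 0% = tunicamycin plus vehicle and 100% = wells without tunicamycin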
aDG glyco up – alpha-DG glycosylation activation | Pro5-aDG cells, alpha-DG glycosylation AlphaScreen (IIH6); 0% Pro5, 100% B10-LARGE cell signal | activation, % at 10 µM | actives 0.22% (n = 360,000) | AID 624168;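 active = activation of at least 8% versus controls, or a plate z-score of at least 8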;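 note: Pro5 are CHO cells carrying HIG-tagged alpha-DG that lacks glycosylation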
UPR XBP1 act – activators of adaptive arm of unfolded protein response (XBP1); CHO-XBP1 luciferase reporter, IRE1-XBP1 UPR activation, luminescence; percent of tunicamycin response, DMSO as zero; activation, % at 20 µM; actives 0.33% (n = 330,000);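 active = versus positive control, 20 µM dose yields 30% or more activation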;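 note: 100% = tunicamycin at 10 µg/mL and 0% = DMSO only wells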
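Material: CHO cell line with stable XBP1 luciferase reporter; buffer or medium: F12 medium containing 10% fetal bovine serum; compound: single point, 20 µM final compound, 1% DMSO; incubation: 6 h treatment, 37 °C; measured by: glow luminescence from Steady-Glo reagent; evaluation: activation, % of tunicamycin; control set: tunicamycin high, DMSO low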
* = called active by the depositor; · = not tested or not shown.

SMILES	CHOP UPR activ	MPTP block	GRIN3A LBD mod	CHOP inhibitor	aDG glyco up	UPR XBP1 act
CC1=C(CC(=O)c2ccc(Cl)cc2)C(=O)c2ccccc2C1=O	3	8	-5	72*	3	2
Cc1ccc(-c2nnc(SCC(=O)N/N=C/c3ccccc3C(=O)O)n2-c2ccccc2)cc1	2	·	·	-6	·	-5
Cc1cccc(N2CCN(C(=S)Nc3ccc4nc(N5CCOCC5)cc(C)c4c3)CC2C)c1 (centres undefined)	6	2	-9	88*	0	0
CC(C)c1ccccc1NC(=O)COC(=O)CCN1C(=O)/C(=C\C=C\c2ccccc2)SC1=S	-6	4	0	75*	0	-5
N#C/C(=C\c1ccc(N2CCOCC2)c([N+](=O)[O-])c1)c1nc2ccccc2[nH]1	2	9	1	53	0	6
C[C@H](CO)N1C[C@H](C)[C@@H](CN(C)S(=O)(=O)c2cn(C)cn2)Oc2c(NS(=O)(=O)c3cccs3)cccc2C1=O	1	1	1	·	0	1
O=C(CCNC(=O)c1ccco1)NC(Cc1c[nH]c2ccccc12)C(=O)O (centres undefined)	0	0	-2	·	0	0
CC(OC(=O)Cc1c[nH]c2ccccc12)C(=O)Nc1ccccc1F (centres undefined)	1	0	1	·	0	-5
CCc1ccc(-c2nnn(CCC(=O)OC)n2)cc1	-7	-4	0	75*	0	-3
CS(=O)(=O)Nc1ccc(C(=O)CC(=O)Nc2ccc([N+](=O)[O-])cc2)cc1	2	1	37*	·	0	-2
CCOc1ccc(S(=O)(=O)N(C(=O)c2ccco2)c2cc3sc(=O)oc3c3ccccc23)cc1	2	2	1	39	11*	-2
O=C(NCc1ccccn1)Nc1cccc(Cl)c1	6	32	2	-12	0	4
N#CC(=Cc1ccc(-c2ccccc2)cc1)C(=O)c1ccccc1	·	-4	·	·	0	·
Clc1ccc2c(NNc3ccccc3Cl)ccnc2c1	-1	4	-17	47	0	-1
Clc1cccc(-c2ccc(-c3nc4ccccn4c3NCc3ccccc3)cc2)c1	15	6	20*	·	2	0
Cc1cccc(-c2nsc(SCC(=O)Nc3nccs3)n2)c1	0	2	0	87*	1	0
O=C(Nc1cccc(-c2cn3ccccc3n2)c1)c1cnccn1	1	-1	1	-27	0	5
COc1ccc2nc(N/C(N)=N/C(=S)Nc3cccc(C)c3)nc(C)c2c1	0	0	4	15	0	0
O=C(O)c1ccc(N=N/C(=N\Nc2ccc(C(=O)O)cc2)c2ccccc2)cc1	4	3	23*	·	0	-4
CCN(CC(=O)Nc1ccc(NC(C)=O)cc1)C(=O)/C=C/c1cn(-c2ccccc2)nc1-c1ccc(F)cc1	0	1	14*	·	0	-2
Cc1ccccc1NC(=O)c1ccc(NS(=O)(=O)c2cc(C(C)(C)C)cc(C)c2C)cc1	-1	1	13*	65	0	-4
Cc1cc(C)cc(NC(=O)CN2CCN(CCN=CC3=C(O)CC(c4ccc(Cl)cc4)CC3=O)CC2)c1 (centres undefined)	-1	0	-4	62	0	-6
CN1C(=O)CSc2ccc(NC(=O)NCc3ccccc3)cc21	-2	6	-2	12	0	-1
CCN(CC)S(=O)(=O)c1ccc(NC(=O)CC(NC(C)=O)c2ccccc2)cc1 (centres undefined)	-3	7	-1	-3	0	0
COc1cccc(-c2c(C(=O)N/N=C(\C)c3ccc(Cl)s3)nnn2-c2nonc2N)c1	0	-2	11*	·	0	-3
SMILES	CHOP UPR activ	MPTP block	GRIN3A LBD mod	CHOP inhibitor	aDG glyco up	UPR XBP1 act
Cn1c(=O)c2c(SC3CCCC3)nc(C3CC3)nc2n(C)c1=O	1	24	3	80*	0	11
Nc1cccc(NC(=O)c2cccs2)c1	0	0	-14	-3	0	0
O=C(CCCN1C(=O)/C(=C/c2ccccc2)SC1=S)Nc1cccc(O)c1	0	10	12*	67	0	-2
COc1ccc(/C=N/N2C(=O)CSC2=S)cc1	-2	-1	2	34	0	-2
O=C(Nc1ccc(NC(=S)NC(=O)c2ccco2)cc1)c1ccccc1	2	4	15*	·	0	-1
CC(C)(C)CC(C)(C)c1ccc(O)c(CN2CCN(CCC#N)CC2)c1	0	1	0	73*	0	-2
O=C1N(c2ccccc2)C[C@@H]2C[C@@H](c3cc4ccccc4o3)N3CCC[C@@]123	-5	-2	-1	103*	1	-3
Cc1cc(O)c(-c2cc(C(=O)Nc3sc4c(c3C(=O)NCc3ccco3)CCC4)[nH]n2)cc1C	-1	4	7	67	0	-2
Cc1cc2c(cc1S(=O)(=O)N1CCN(c3ccccc3F)CC1)OCC(=O)N2	1	-1	13*	·	0	-4
O=C(c1cc(COc2ccc3ncccc3c2)on1)N1CCC(O)CC1	2	1	0	22	2	0
CCN(C(=O)COC(=O)CNC(=O)c1ccc2ccccc2c1)c1c(N)n(Cc2ccccc2)c(=O)[nH]c1=O	·	0	2	·	0	·
NC(=O)c1c(NC(=O)C2COc3ccccc3O2)sc2c1CCN(Cc1ccccc1)C2 (centres undefined)	7	1	2	79*	0	2
CCOC(=O)C1C(c2ccccc2Cl)NC(=O)N(C)C1(O)C(F)(F)F (centres undefined)	-2	-1	0	70*	0	0
O=C(Oc1ccc(/C=N/NC(=O)c2ccccc2O)cc1)c1ccccc1	4	17	13*	2	0	6
COC1OC2COC(c3ccccc3)OC2C2OC12 (centres undefined)	·	0	0	·	0	·
Cc1cccc(C(=O)N2CC(=O)Nc3ccc(F)cc3C2c2ccc(F)cc2)c1 (centres undefined)	3	-1	-6	·	0	-6
CC(=O)NC(CC(C)C)C(=O)NC(Cc1ccccc1)C(N)=O (centres undefined)	·	·	-1	20	·	·
CN(C)CC1CCCCC1OC(=O)c1ccc(Br)cc1 (centres undefined)	0	12	-1	27	0	-1
O=C(Nc1ccccc1O)c1ccc(NC(=O)C2CC2)cc1	7	1	23*	·	1	4
O=S(=O)(c1ccc(F)cc1)N1CCN(C(=S)NCC2CCCO2)CC1 (centres undefined)	0	0	1	·	0	-4
O=S(=O)(c1ccc(Br)cc1)N1CCN(c2ccc3nnc(-c4ccccc4)n3n2)CC1	4	1	2	80*	0	8
